Source: ChEMBL document CHEMBL1145031, “Rational design, synthesis, and structure-activity relationships of novel factor Xa inhibitors: (2-substituted-4-amidinophenyl)pyruvic and -propionic acids” (J Med Chem, 2003)
pKi: −log10 of the molar value.

How the values were obtained:
[1] = biological target: Coagulation factor X (Homo sapiens, UniProt P00742); assay: Inhibitory activity against Coagulation factor X (fXa)
Outline: (§1)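 Chromogenic assay at room temperature in pH 8.4 buffer (0.1 M Tris, 0.2 M NaCl, 0.1% PEG-6000, 0.02% Tween20). For fXa, 4.5 nM enzyme with 200 μM S-2222; for thrombin, 1.1 nM enzyme with 100 μM S-2238 (final). Inhibitor and enzyme preincubated 10 min, then substrate added. p-Nitroaniline release read at 405 nm for 16 min. IC50 taken from initial velocities; apparent Ki scaled from IC50 ratios against a standard inhibitor's Ki from a double reciprocal plot.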

[2] = biological target: Prothrombin (Homo sapiens, UniProt P00734); assay: Inhibitory activity against thrombin; outline: as §1
[3] = biological target: Thrombin and coagulation factor X (Homo sapiens) (UniProt P00734+P00742); assay: Selectivity for factor Xa (fXa) versus thrombin; format: protein assay
[4] = organism: Homo sapiens; assay: Concentration required to double the prothrombin time(PT) in human plasma was determined; format: functional
[5] = tested on: Monkey; assay: Concentration required to double the prothrombin time (PT) in plasma of cynomolgus monkey
[6] = Oral bioavailability; format: ADME, organism-based; conditions: eutheria, in vivo
Outline: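 Overnight-fasted male cynomolgus monkeys received 10 mg/kg orally by gastric tube, or 0.3 or 1.0 mg/kg intravenously. Saphenous vein blood was drawn into trisodium citrate before dosing and at several times up to 24 h. Plasma drug levels were measured by HPLC.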

Sequence of Coagulation factor X (P00742 41-179 limits assumed): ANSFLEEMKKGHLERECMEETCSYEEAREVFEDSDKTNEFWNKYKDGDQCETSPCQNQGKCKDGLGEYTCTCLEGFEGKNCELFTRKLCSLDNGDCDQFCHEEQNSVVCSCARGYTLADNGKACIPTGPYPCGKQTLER
Sequence of Coagulation factor X (P00742 235-488 limits assumed): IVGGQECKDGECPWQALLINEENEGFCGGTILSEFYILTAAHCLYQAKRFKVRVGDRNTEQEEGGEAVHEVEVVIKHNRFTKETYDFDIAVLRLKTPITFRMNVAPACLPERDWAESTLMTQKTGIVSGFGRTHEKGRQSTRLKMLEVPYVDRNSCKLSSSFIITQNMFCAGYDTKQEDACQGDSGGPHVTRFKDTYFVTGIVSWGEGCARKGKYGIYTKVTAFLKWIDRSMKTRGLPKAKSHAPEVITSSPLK
Sequence of Thrombin and coagulation factor X (Homo sapiens) (P00742 whole entry, looked up, other chains not shown): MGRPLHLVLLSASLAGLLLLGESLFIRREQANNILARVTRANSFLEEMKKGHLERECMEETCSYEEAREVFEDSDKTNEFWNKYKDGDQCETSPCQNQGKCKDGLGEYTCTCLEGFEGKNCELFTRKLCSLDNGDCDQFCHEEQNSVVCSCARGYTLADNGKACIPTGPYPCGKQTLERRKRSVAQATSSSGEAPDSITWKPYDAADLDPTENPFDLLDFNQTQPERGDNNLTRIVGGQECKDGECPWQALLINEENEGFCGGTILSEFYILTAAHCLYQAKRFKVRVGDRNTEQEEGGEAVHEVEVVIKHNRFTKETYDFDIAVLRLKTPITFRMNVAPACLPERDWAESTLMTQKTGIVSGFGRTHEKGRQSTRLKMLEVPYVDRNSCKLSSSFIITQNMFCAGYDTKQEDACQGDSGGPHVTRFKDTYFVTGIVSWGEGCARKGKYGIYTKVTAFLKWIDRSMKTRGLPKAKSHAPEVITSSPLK

Compound | pKi [1] | pKi [2] | Ratio [3] | bioavailability [6] [%] | PT [4] [µM] | PT [5] [µM]
CC(=N)N1CCC(Oc2ccc(C(=O)NCCOc3cc(C(=N)N)ccc3CC(=O)C(=O)O)cc2)CC1 | 7.70 | 4.28 | 2700 | – | 0.2 | 0.12
CC(=N)N1CCC(Oc2ccc(C(=O)NCCOc3cc(C(=N)N)ccc3CCC(=O)O)cc2)CC1 | 7.48 | < 2.82 | > 45000 | – | – | –
N=C(N)c1ccc(CC(=O)C(=O)O)c(OCCNC(=O)c2ccc(C(=O)N3CCCC3)cc2)c1 | 8.52 | 4.62 | 8000 | – | – | –
N=C(N)c1ccc(CCC(=O)O)c(OCCNC(=O)C2CCN(c3ccncc3)CC2)c1 | 7.37 | < 2.82 | > 35000 | 6 | 0.42 | 0.7
CC(=N)N1CCC(Oc2ccc(C(=O)N[C@@H](COc3cc(C(=N)N)ccc3CC(=O)C(=O)O)CC(=O)O)cc2)CC1 | 7.96 | 3.27 | 49000 | 12 | 0.38 | 0.38
N=C(N)c1ccc(C(=O)N[C@H](COc2cccc(C(=N)N)c2)CC(=O)O)cc1 | 6.77 | < 2.82 | > 8800 | – | – | –
N=C(N)c1ccc(CC(=O)C(=O)O)c(OC[C@@H](CC(=O)O)NC(=O)C2CCN(c3ccncc3)CC2)c1 | 7.74 | 3.17 | 38000 | – | – | –
N=C(N)c1ccc(C(=O)NCCOc2cc(C(=N)N)ccc2CC(=O)C(=O)O)cc1 | 7.59 | 4.42 | 1500 | – | – | –
N=C(N)c1ccc(CC(=O)C(=O)O)c(OCCNC(=O)C2CCN(c3ccncc3)CC2)c1 | 7.68 | 3.85 | 6700 | 12 | 0.22 | 0.22

Further lines, with some results ahead:

pKi [1] | pKi [2] | Ratio [3] | bioavailability [6] [%] | Compound | PT [4] [µM] | PT [5] [µM]
6.77 | 3.36 | 2600 | – | CC(=N)N1CCC(Oc2ccc(C(=O)NCCOc3cccc(C(=N)N)c3)cc2)CC1 | – | –
6.66 | 3.15 | 3200 | – | N=C(N)c1ccc(C(=O)NCCOc2cccc(C(=N)N)c2)cc1 | – | –
7.70 | 3.96 | 5500 | – | N=C(N)c1cccc(OCCNC(=O)c2ccc(C(=O)N3CCCC3)cc2)c1 | – | –
5.55 | 3.10 | 290 | – | N=C(N)c1cccc(OCCNC(=O)c2ccccc2)c1 | – | –
7.55 | < 2.82 | > 54000 | – | N=C(N)c1ccc(C(=O)N[C@@H](COc2cccc(C(=N)N)c2)CC(=O)O)cc1 | – | –
6.54 | 3.00 | 3500 | – | N=C(N)c1cccc(OCCNC(=O)C2CCN(c3ccncc3)CC2)c1 | – | –
